The source of these data is ChEMBL document CHEMBL4342411, “Novel multitarget 5-arylidenehydantoins with arylpiperazinealkyl fragment: Pharmacological evaluation and investigation of cytotoxicity and metabolic stability” (Bioorg Med Chem, 2019).

The target of series [1] is 5-hydroxytryptamine receptor 6 (Homo sapiens) (UniProt P50406). Put plainly: Displacement of [3H]-LSD from human recombinant 5-HT6 receptor expressed in CHO cells at 10^-6 M incubated for 60 mins by microbeta2 scintillation counter relative to control. It is filed as cell-based. The method, boiled down:
(§1)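 Radioligand displacement from recombinant human receptor membranes, tested at two final concentrations (10^-6 and 10^-7 M), with scintillation counting. Results were expressed as percent inhibition of specific binding.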

Series [2] concerns the target 3',5'-cyclic-AMP phosphodiesterase 4B (Homo sapiens) (UniProt Q07343). Description: Inhibition of human recombinant full length N-terminal GST-tagged PDE4B1 expressed in baculovirus infected Sf9 cells at 10^-5 M using cAMP as substrate incubated for 20 mins followed by substrate addition by luciferase assay relative to control.
The target of series [3] is T1, 5-hydroxytryptamine receptor 1A (Homo sapiens, UniProt P08908).
T1 sequence (P08908 whole entry): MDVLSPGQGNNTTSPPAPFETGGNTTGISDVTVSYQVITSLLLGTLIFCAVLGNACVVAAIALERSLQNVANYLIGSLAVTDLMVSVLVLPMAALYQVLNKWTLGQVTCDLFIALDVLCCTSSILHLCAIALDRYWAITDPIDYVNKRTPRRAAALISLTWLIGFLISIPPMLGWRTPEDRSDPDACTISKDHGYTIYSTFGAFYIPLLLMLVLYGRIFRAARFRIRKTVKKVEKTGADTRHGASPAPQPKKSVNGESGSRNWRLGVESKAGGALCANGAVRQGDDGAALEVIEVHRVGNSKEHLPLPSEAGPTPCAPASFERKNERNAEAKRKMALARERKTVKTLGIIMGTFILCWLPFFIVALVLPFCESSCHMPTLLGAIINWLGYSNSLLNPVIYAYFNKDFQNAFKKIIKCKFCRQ
Put plainly: Displacement of [3H]-8-OH-DPAT from human recombinant 5-HT1A receptor expressed in HEK293 cells incubated for 60 mins by microbeta2 scintillation counter. It is filed as cell-based.

The target of series [4] is T2, 5-hydroxytryptamine receptor 7 (Homo sapiens, UniProt P34969). Put plainly: biochemical. It is filed as cell-based, CHO.
T2 sequence (P34969 whole entry): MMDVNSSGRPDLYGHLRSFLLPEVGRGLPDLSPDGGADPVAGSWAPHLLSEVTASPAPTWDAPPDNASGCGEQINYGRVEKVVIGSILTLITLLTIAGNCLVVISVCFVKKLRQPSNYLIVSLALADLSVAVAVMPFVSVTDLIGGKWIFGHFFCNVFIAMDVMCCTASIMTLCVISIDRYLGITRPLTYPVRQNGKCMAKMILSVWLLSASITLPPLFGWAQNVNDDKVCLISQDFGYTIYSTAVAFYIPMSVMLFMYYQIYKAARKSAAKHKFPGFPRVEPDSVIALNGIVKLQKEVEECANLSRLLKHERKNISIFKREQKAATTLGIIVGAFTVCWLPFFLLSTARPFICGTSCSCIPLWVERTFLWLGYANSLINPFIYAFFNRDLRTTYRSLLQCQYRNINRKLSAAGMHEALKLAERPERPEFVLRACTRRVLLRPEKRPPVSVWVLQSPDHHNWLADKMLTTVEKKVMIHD
Series [5] addresses 5-hydroxytryptamine receptor 6 (Homo sapiens) (UniProt P50406). Put plainly: Displacement of [3H]-LSD from human recombinant 5-HT6 receptor expressed in CHO cells at 10^-7 M incubated for 60 mins by microbeta2 scintillation counter relative to control. It is filed as cell-based. The method, boiled down:
as §1

The target of series [6] is T3, 5-hydroxytryptamine receptor 1A (Homo sapiens) (UniProt P08908).
T3 sequence (whole entry): T1 sequence (P08908 whole entry)
Put plainly: Agonist activity at human recombinant 5-HT1A receptor expressed in CHOK1 cells measured after 1 hr by microbeta2 scintillation counter relative to control. It is filed as cell-based. In short, it runs like this:
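Aequorin Ca2+ assay in CHO-K1 cells coexpressing mitochondrial aequorin, human 5-HT1A and Gα16. Thawed cells were loaded with coelenterazine h (5 μM final) for 16 h at 16 °C in the dark with agitation, then diluted to 5000 cells/ml. After 1 h they were injected onto the compounds (8–10 concentrations) and luminescence was recorded for 30 s.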

The target in series [7] is T3, 5-hydroxytryptamine receptor 1A (Homo sapiens). Put plainly: Antagonist activity at human recombinant 5-HT1A receptor expressed in CHOK1 cells incubated for 25 mins followed by addition of […] by microbeta2 scintillation counter relative to control. It is filed as cell-based. In short, it runs like this: (§2)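 Aequorin Ca2+ assay in antagonist mode in CHO-K1 cells expressing human 5-HT1A, Gα16 and mitochondrial aequorin, loaded with 5 μM coelenterazine h. Cells were injected onto the compounds (8–10 concentrations) and incubated for 25 min.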

For series [8], the target named is T2, 5-hydroxytryptamine receptor 7. Put plainly: Agonist activity at human recombinant 5-HT7 receptor expressed in CHOK1 cells by LANCE TR-FRET assay relative to control. It is filed as cell-based. In short, it runs like this: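 cAMP assay in CHO-K1 cells expressing human 5-HT7 […], at 2x10^5 cells/ml in HBSS with 5 mM HEPES, IBMX and 0.1% BSA, pH 7.4. Cells were stimulated with the compounds (8 concentrations) for 60 min at room temperature. cAMP was read by LANCE Ultra TR-FRET after 1 h with tracer and antibody. EC50 was obtained by nonlinear regression.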

For series [9] the target is unchanged. Description: Antagonist activity at human recombinant 5-HT7 receptor expressed in CHOK1 cells measured after 60 mins in the presence of serotonin by LANCE TR-FRET assay relative to control. It is filed as cell-based.
The target in series [10] is T3, 5-hydroxytryptamine receptor 1A (Homo sapiens). Put plainly: Antagonist activity at human recombinant 5-HT1A receptor expressed in CHOK1 cells assessed as equilibrium binding constant incubated for 25 mins followed by addition of methiothepin by microbeta2 scintillation counter. It is filed as cell-based. Conditions: in the assay text read “serotonin” for “methiothepin”. The method, boiled down: as §2

Series [11] deals with T2, 5-hydroxytryptamine receptor 7. Put plainly: Antagonist activity at human recombinant 5-HT7 receptor expressed in CHOK1 cells assessed as equilibrium binding constant measured after 60 mins in the presence of serotonin by LANCE TR-FRET assay. It is filed as cell-based.
Series [12] has as its target T1, 5-hydroxytryptamine receptor 1A. Put plainly: Antagonist activity at human recombinant 5-HT1A receptor expressed in CHOK1 cells incubated for 25 mins followed by addition of methiothepin by microbeta2 scintillation counter. It is filed as cell-based. The method, boiled down: as §2
In series [13] the target is T2, 5-hydroxytryptamine receptor 7. Put plainly: Antagonist activity at human recombinant 5-HT7 receptor expressed in CHOK1 cells measured after 60 mins in the presence of serotonin by LANCE TR-FRET assay. It is filed as cell-based.
The test system of another series is SW480. Put plainly: Cytotoxicity against human SW480 cells assessed as growth inhibition measured after 72 hrs by MTT assay. It is filed as functional, cell-based. Conditions: SW480, 72 h. The method, boiled down:
(§3)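 Cells were seeded at 1 × 10^4 per well: SW480 in MEM, PC3 in RPMI 1640, HaCaT in DMEM high glucose, each with 10% FBS. Compounds were added at 10–140 µM and incubated for 72 h. MTT was then added at 0.5 mg/mL in serum-free medium for 4 h at 37 °C. Formazan was dissolved in DMSO/isopropanol (1:1) and read at 570 nm. IC50 was given in µM; untreated cells served as control.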

In the next series the test system is PC-3. Put plainly: Cytotoxicity against human PC3 cells assessed as growth inhibition measured after 72 hrs by MTT assay. It is filed as functional, cell-based. Conditions: PC-3, 72 h. The method, boiled down: as §3
Another series deals with HaCaT. Description: Cytotoxicity against human HaCaT cells assessed as growth inhibition measured after 72 hrs by MTT assay. It is filed as cell-based. The method, boiled down: as §3
Series [14] can be described thus: Selectivity index, ratio of IC50 for human HaCaT cells to IC50 for human SW480 cells.
Series [15] in a line: Selectivity index, ratio of IC50 for human HaCaT cells for human PC3 cells. It is filed as toxicity. The following applies: HaCaT cells versus PC3 cells, read-out: Ratio IC50.
For series [16], the system named is Mus musculus. Description: Antidepressant activity in Swiss albino mouse assessed as decrease in immobility time at 0.625 to 2.5 mg/kg, ip measured after 60 mins by forced swim test relative to control. It is filed as functional. Details: scale not given: the % may be the effect or the level left. The method, boiled down: (§4)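 Male Swiss albino mice (22–26 g), 7–10 per dose, were dosed ip in 1% Tween 80 at 10 ml/kg 60 min before the test. In the Porsolt test, each mouse was placed for 6 min in a cylinder with 6 cm of water at 23–25 °C. Immobility was scored over the last 4 min and compared with vehicle controls by ANOVA/Bonferroni.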

For series [17], the system named is Mus musculus. Description: Effect on locomotor activity in Swiss albino mouse at 0.625 to 2.5 mg/kg, ip. It is filed as ADME, organism-based. The following applies: in vivo. In short, it runs like this: (§5)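 Male Swiss albino mice were dosed ip in 1% Tween 80 at 10 ml/kg 60 min before testing. Each mouse was placed individually in a cage in a photobeam activity monitor. Ambulation crossings were counted from 2 to 6 min.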

Series [18] can be described thus: Metabolic stability in mouse liver microsomes assessed as metabolite formation measured after 30 mins in the presence of NADPH by LC-MS/MS analysis. It is filed as ADME, Microsome. Conditions: 0.5 h. In short, it runs like this: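 Compound (20 µM final) was preincubated with mouse liver microsomes (0.4 mg/mL) in 100 mM potassium phosphate, pH 7.4, at 37 °C for 15 min. The reaction was started with an NADPH-regenerating system and sampled at 5, 15 and 30 min. Levallorphan internal standard was added, the reaction was stopped with perchloric acid, and samples were analysed by LC-MS/MS. No-NADPH incubations served as negative controls.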

Series [19] concerns the target 5-hydroxytryptamine receptor 2A (Homo sapiens) (UniProt P28223). Conditions: HEK293, at 1 µM.
Series [20] has the same target. Conditions: HEK293, at 0.1 µM.
Series [21] in a line: in vitro. Conditions: CD1, mouse, liver microsomes.
A short description of series [22]: in vitro. Conditions: CD1, mouse, liver microsomes. The source holds these as a separate data set.
In series [23] the test system is Mus musculus. Description: Antidepressant activity in Swiss albino mouse assessed as decrease in immobility time at 0.625 mg/kg, ip measured after 60 mins by forced swim test relative to control. Set-up: scale not given: the % may be the effect or the level left. It is filed as functional. The method, boiled down:
as §4

For series [24], the system named is Mus musculus. Description: Effect on locomotor activity in Swiss albino mouse at 0.625 mg/kg, ip. It is filed as ADME, organism-based. The following applies: in vivo. The method, boiled down:
as §5

Where [25] appears, read: in the assay text read “serotonin” for “methiothepin”, read-out: IC50.

Sequence of 5-hydroxytryptamine receptor 2A (Homo sapiens) (P28223 whole entry): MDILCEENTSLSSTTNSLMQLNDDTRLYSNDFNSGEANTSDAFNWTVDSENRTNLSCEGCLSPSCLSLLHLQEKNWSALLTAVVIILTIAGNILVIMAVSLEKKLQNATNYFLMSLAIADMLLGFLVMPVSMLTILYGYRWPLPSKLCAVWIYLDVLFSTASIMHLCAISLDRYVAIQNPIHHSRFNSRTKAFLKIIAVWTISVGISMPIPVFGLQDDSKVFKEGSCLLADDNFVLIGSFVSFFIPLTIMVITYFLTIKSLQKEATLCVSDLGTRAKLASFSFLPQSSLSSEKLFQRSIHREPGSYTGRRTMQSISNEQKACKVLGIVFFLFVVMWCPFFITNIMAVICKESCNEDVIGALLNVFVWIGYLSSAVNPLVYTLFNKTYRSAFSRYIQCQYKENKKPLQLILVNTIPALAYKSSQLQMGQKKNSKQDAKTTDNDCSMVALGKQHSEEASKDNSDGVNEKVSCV
Sequence of 5-hydroxytryptamine receptor 6 (Homo sapiens) (P50406 whole entry): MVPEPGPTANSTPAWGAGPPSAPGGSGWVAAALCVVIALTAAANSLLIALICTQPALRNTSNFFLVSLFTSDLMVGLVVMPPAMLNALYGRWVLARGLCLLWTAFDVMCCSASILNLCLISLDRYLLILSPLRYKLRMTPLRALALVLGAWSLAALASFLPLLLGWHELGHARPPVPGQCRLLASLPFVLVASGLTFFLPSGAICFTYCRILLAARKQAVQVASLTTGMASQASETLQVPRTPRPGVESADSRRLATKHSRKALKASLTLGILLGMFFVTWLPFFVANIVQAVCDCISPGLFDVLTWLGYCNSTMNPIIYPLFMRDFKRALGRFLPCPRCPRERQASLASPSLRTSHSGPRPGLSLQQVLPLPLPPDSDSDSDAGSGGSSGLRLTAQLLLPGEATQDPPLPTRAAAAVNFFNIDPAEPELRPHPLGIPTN
Sequence of 3',5'-cyclic-AMP phosphodiesterase 4B (Homo sapiens) (Q07343 whole entry): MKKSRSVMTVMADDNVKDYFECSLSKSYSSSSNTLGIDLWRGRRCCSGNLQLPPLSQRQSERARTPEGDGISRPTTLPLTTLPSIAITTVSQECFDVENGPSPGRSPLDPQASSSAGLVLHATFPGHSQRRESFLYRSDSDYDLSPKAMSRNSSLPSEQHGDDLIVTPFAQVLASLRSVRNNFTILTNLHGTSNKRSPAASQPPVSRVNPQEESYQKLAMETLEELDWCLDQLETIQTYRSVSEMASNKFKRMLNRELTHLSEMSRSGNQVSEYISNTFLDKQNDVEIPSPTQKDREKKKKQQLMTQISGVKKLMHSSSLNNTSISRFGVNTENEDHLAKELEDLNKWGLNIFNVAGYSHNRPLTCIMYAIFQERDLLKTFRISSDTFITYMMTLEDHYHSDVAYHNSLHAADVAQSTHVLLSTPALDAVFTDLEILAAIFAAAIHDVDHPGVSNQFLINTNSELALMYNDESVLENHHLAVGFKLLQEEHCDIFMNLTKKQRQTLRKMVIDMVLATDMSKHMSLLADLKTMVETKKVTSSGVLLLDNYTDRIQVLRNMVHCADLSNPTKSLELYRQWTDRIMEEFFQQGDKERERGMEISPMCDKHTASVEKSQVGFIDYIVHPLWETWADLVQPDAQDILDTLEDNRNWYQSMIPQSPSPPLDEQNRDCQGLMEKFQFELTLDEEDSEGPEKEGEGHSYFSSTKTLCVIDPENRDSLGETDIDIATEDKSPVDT

Consider `COc1ccc(/C=C2\NC(=O)N(CCCCN3CCN(c4ccccc4OC)CC3)C2=O)cc1OC1CCCC1`, for which the inhibition was 5% in series [1]; 14% in [2]; 0% in series [5]; 95% in [19]; 50% in [20]. The inhibitory constant (Ki) in [3] and in [4] was 0.001 µM each time. In addition, the maximal response (Emax) in [6] worked out at 6%; in series [7] it was 3%; in [8], 14%; in [9], 33%. Also, the Kb in series [10] is 0.0017 µM; in series [11], 0.073 µM. Moreover, the IC50 was 0.054 µM in [12] (setting [25]); 0.0617 µM in series [12] (read-out: pIC50 (converted)); 0.219 µM in series [13]; 185 µM in the series with SW480; 254 µM with PC-3; 151 µM with HaCaT. Also, the “Ratio IC50” value in [14] amounted to 0.81. In addition, the selectivity ratio in series [15] was determined as 0.59. Besides, the Activity in the series on Mus musculus [16] is 30%; in the series with Mus musculus [17], “Non-Toxic”. Besides, in series [18], the Drug metabolism entry is “Metabolite_Detected”. In the series “in vitro [21]”, this compound displayed a half-life of 12.8 min. This compound also gave an intrinsic clearance (microsomal CLint) in “in vitro [22]” of 136 µL/min/mg.

With `COc1ccc(/C=C2\NC(=O)N(CCCCN3CCN(c4cccc(Cl)c4Cl)CC3)C2=O)cc1OC`, the inhibition in [1] amounted to 82%; in [2], 5%; in series [5], 6%; in series [19] it was 98%; in series [20] it was 82%. The inhibition constant (Ki) in [3] was determined as 0.0002 µM; in series [4] it was 0.0008 µM. The maximal effect (Emax) in series [6] is 12%; in series [7], 15%; in [8] it was 13%; in series [9], 37%. The results for the Kb in series [10] and in series [11] were 0.0013 µM and 0.0543 µM, respectively. For the same compound, the IC50 was determined as 0.039 µM in series [12] (setting [25]); 0.163 µM in series [13]; 255 µM in the series with SW480; 227 µM in the series on PC-3; 296 µM in the series with HaCaT. Also, the “Ratio IC50” value in [14] is 1.16. Further, in series [15], the selectivity ratio was found to be 1.31. Further, the Activity is 27% in the series with Mus musculus [23] and “Non-Toxic” in the series on Mus musculus [24].
